Data published in ChEMBL document CHEMBL1649231, “In vitro activities of panduratin A against clinical Staphylococcus strains” (2009).
Converted amounts (≈) assume the structure as drawn.

Tests used:
Format in all cases: functional
[1] = test system: Staphylococcus haemolyticus; experiment: Antimicrobial activity against methicillin-resistant coagulase-negative Staphylococcus haemolyticus assessed as susceptible isolates after 24 hrs by broth microdilution method
[2] = test system: Staphylococcus haemolyticus; experiment: Antimicrobial activity against methicillin-resistant coagulase-negative Staphylococcus haemolyticus after 24 hrs by broth microdilution method
Summary of the method: (§1)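 Clinical isolates came from blood, body fluids, genital secretions, pus or sputum, identified conventionally or by Vitek. MICs were run by CLSI M7-A6 broth microdilution in Mueller-Hinton broth with 5 × 10^5 CFU/ml inoculum. Agents were twofold serially diluted, starting from 10% DMSO. Drug-free and uninoculated controls were included. Plates were incubated aerobically at 37°C for 24 h; MIC is the lowest concentration giving no visible growth.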

Staphylococcus simulans [3] = experiment: Bactericidal activity against methicillin-susceptible coagulase-negative Staphylococcus simulans after 24 hrs by plate counting method
Summary of the method: (§2)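 Clinical staphylococcal isolates from patient body fluids, blood, genital secretions, pus or sputum; species by conventional methods or Vitek. Twofold dilutions in Mueller-Hinton broth, inoculum 5 × 10^5 CFU/ml, 37°C aerobic 24 h (CLSI M7-A6 microdilution). About 100 μl from each well without visible growth spread on MHA; 37°C 24 h. MBC = lowest concentration giving no growth on agar.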

Staphylococcus hominis [4] = experiment: Antimicrobial activity against methicillin-susceptible coagulase-negative Staphylococcus hominis assessed as susceptible isolates after 24 hrs by broth microdilution method
Mammaliicoccus sciuri [5] = experiment: Antimicrobial activity against methicillin-susceptible coagulase-negative Staphylococcus sciuri assessed as susceptible isolates after 24 hrs by broth microdilution method
Summary of the method: (§3)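 Clinical isolates from blood, body fluids, pus, sputum or genital secretions, identified conventionally or by Vitek, were tested alongside ATCC 29213 and ATCC 12228 controls. CLSI M7-A6 broth microdilution in Mueller-Hinton broth used twofold dilutions from a 10% DMSO solution and 5 × 10^5 CFU/ml inoculum. Drug-free and uninoculated wells served as controls; incubation was aerobic at 37°C for 24 h. MIC was the lowest concentration with no visible growth.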

Staphylococcus hominis [6] = experiment: Bactericidal activity against methicillin-susceptible coagulase-negative Staphylococcus hominis after 24 hrs by plate counting method; summary of the method: as §2
Staphylococcus hominis [7] = experiment: Bactericidal activity against methicillin-resistant coagulase-negative Staphylococcus hominis after 24 hrs by plate counting method; conditions: Staphylococcus hominis, 24 h
Staphylococcus aureus [8] = experiment: Bactericidal activity against methicillin-resistant Staphylococcus aureus after 24 hrs by plate counting method
[9] = test system: Staphylococcus epidermidis; experiment: Antimicrobial activity against methicillin-resistant coagulase-negative Staphylococcus epidermidis after 24 hrs by broth microdilution method; summary of the method: as §1
[10] = test system: Staphylococcus epidermidis; experiment: Antimicrobial activity against methicillin-susceptible coagulase-negative Staphylococcus epidermidis assessed as susceptible isolates after 24 hrs by broth microdilution method
Staphylococcus aureus [11] = experiment: Antimicrobial activity against methicillin-resistant Staphylococcus aureus assessed as susceptible isolates after 24 hrs by broth microdilution method
Staphylococcus hominis [12] = experiment: Antimicrobial activity against methicillin-resistant coagulase-negative Staphylococcus hominis assessed as susceptible isolates after 24 hrs by broth microdilution method
[13] = test system: Staphylococcus haemolyticus; experiment: Antimicrobial activity against methicillin-susceptible coagulase-negative Staphylococcus haemolyticus after 24 hrs by broth microdilution method; summary of the method: as §1
[14] = test system: Staphylococcus haemolyticus; experiment: Bactericidal activity against methicillin-susceptible coagulase-negative Staphylococcus haemolyticus after 24 hrs by plate counting method; summary of the method: as §2
Staphylococcus simulans [15] = experiment: Antimicrobial activity against methicillin-susceptible coagulase-negative Staphylococcus simulans after 24 hrs by broth microdilution method; summary of the method: as §1
[16] = test system: Staphylococcus haemolyticus; experiment: Bactericidal activity against methicillin-resistant coagulase-negative Staphylococcus haemolyticus after 24 hrs by plate counting method; conditions: Staphylococcus haemolyticus, 24 h
[17] = test system: Staphylococcus epidermidis; experiment: Antimicrobial activity against methicillin-susceptible coagulase-negative Staphylococcus epidermidis after 24 hrs by broth microdilution method; summary of the method: as §1
Staphylococcus hominis [18] = experiment: Antimicrobial activity against methicillin-susceptible coagulase-negative Staphylococcus hominis after 24 hrs by broth microdilution method; summary of the method: as §1
[19] = test system: Staphylococcus epidermidis; experiment: Bactericidal activity against methicillin-resistant coagulase-negative Staphylococcus epidermidis after 24 hrs by plate counting method; conditions: Staphylococcus epidermidis, 24 h
Mammaliicoccus sciuri [20] = experiment: Bactericidal activity against methicillin-susceptible coagulase-negative Staphylococcus sciuri after 24 hrs by plate counting method; summary of the method: as §2
Mammaliicoccus sciuri [21] = experiment: Antimicrobial activity against methicillin-susceptible coagulase-negative Staphylococcus sciuri after 24 hrs by broth microdilution method; summary of the method: as §1
Staphylococcus aureus [22] = experiment: Antimicrobial activity against methicillin-resistant Staphylococcus aureus after 24 hrs by broth microdilution method; summary of the method: as §1
Mammaliicoccus sciuri [23] = experiment: Bactericidal activity against methicillin-resistant coagulase-negative Staphylococcus sciuri after 24 hrs by plate counting method; conditions: Mammaliicoccus sciuri, 24 h; summary of the method: as §2
[24] = test system: Staphylococcus epidermidis; experiment: Antimicrobial activity against methicillin-resistant coagulase-negative Staphylococcus epidermidis assessed as susceptible isolates after 24 hrs by broth microdilution method
Staphylococcus hominis [25] = experiment: Antimicrobial activity against methicillin-resistant coagulase-negative Staphylococcus hominis after 24 hrs by broth microdilution method; summary of the method: as §1
Staphylococcus aureus [26] = experiment: Bactericidal activity against methicillin-susceptible Staphylococcus aureus after 24 hrs by plate counting method; summary of the method: as §2
[27] = test system: Staphylococcus epidermidis; experiment: Bactericidal activity against methicillin-susceptible coagulase-negative Staphylococcus epidermidis after 24 hrs by plate counting method; summary of the method: as §2
Staphylococcus simulans [28] = experiment: Antimicrobial activity against methicillin-resistant coagulase-negative Staphylococcus simulans after 24 hrs by broth microdilution method; summary of the method: as §1
[29] = test system: Staphylococcus haemolyticus; experiment: Antimicrobial activity against methicillin-susceptible coagulase-negative Staphylococcus haemolyticus assessed as susceptible isolates after 24 hrs by broth microdilution method
Staphylococcus simulans [30] = experiment: Antimicrobial activity against methicillin-susceptible coagulase-negative Staphylococcus simulans assessed as susceptible isolates after 24 hrs by broth microdilution method; summary of the method: as §3
Staphylococcus simulans [31] = experiment: Bactericidal activity against methicillin-resistant coagulase-negative Staphylococcus simulans after 24 hrs by plate counting method; conditions: Staphylococcus simulans, 24 h; summary of the method: as §2
Staphylococcus aureus [32] = experiment: Antimicrobial activity against methicillin-susceptible Staphylococcus aureus assessed as susceptible isolates after 24 hrs by broth microdilution method
Mammaliicoccus sciuri [33] = experiment: Antimicrobial activity against methicillin-resistant coagulase-negative Staphylococcus sciuri after 24 hrs by broth microdilution method; summary of the method: as §1
Staphylococcus aureus [34] = experiment: Antimicrobial activity against methicillin-susceptible Staphylococcus aureus after 24 hrs by broth microdilution method; summary of the method: as §1

## CC(=O)NC[C@H]1CN(c2ccc(N3CCOCC3)c(F)c2)C(=O)O1 [LINEZOLID]
[1]
  Activity: 100%
[2]
  MIC50: 0.25 µg/mL (≈ 0.741 µM)
  MIC90: 2 µg/mL (≈ 5.93 µM)
Staphylococcus simulans [3]
  MBC50: 2 µg/mL (≈ 5.93 µM)
  MBC90: 4 µg/mL (≈ 11.9 µM)
Staphylococcus simulans [3]; Staphylococcus simulans, 24 h
  MBC: 0.25 µg/mL (≈ 0.741 µM)
Staphylococcus hominis [4]
  Activity: 96%
Mammaliicoccus sciuri [5]
  Activity: 96%
Staphylococcus hominis [6]
  MBC50: 2 µg/mL (≈ 5.93 µM)
  MBC90: 4 µg/mL (≈ 11.9 µM)
Staphylococcus hominis [6]; Staphylococcus hominis, 24 h
  MBC: 0.25 µg/mL (≈ 0.741 µM)
Staphylococcus hominis [7]
  MBC: 0.5 µg/mL (≈ 1.48 µM)
Staphylococcus aureus [8]
  MBC90: 16 µg/mL (≈ 47.4 µM)
Staphylococcus aureus [8]; Staphylococcus aureus, 24 h
  MBC: 8 µg/mL (≈ 23.7 µM)
[9]
  MIC50: 0.25 µg/mL (≈ 0.741 µM)
  MIC90: 2 µg/mL (≈ 5.93 µM)
[10]
  Activity: 96%
Staphylococcus aureus [11]
  Activity: 100%
Staphylococcus hominis [12]
  Activity: 100%
[13]
  MIC50: 0.25 µg/mL (≈ 0.741 µM)
  MIC90: 4 µg/mL (≈ 11.9 µM)
[14]
  MBC50: 2 µg/mL (≈ 5.93 µM)
  MBC90: 4 µg/mL (≈ 11.9 µM)
[14]; Staphylococcus haemolyticus, 24 h
  MBC: 0.25 µg/mL (≈ 0.741 µM)
Staphylococcus simulans [15]
  MIC50: 0.25 µg/mL (≈ 0.741 µM)
  MIC90: 4 µg/mL (≈ 11.9 µM)
[16]
  MBC: 0.5 µg/mL (≈ 1.48 µM)
[17]
  MIC50: 0.25 µg/mL (≈ 0.741 µM)
  MIC90: 4 µg/mL (≈ 11.9 µM)
Staphylococcus hominis [18]
  MIC50: 0.25 µg/mL (≈ 0.741 µM)
  MIC90: 4 µg/mL (≈ 11.9 µM)
[19]
  MBC: 0.5 µg/mL (≈ 1.48 µM)
Mammaliicoccus sciuri [20]
  MBC50: 2 µg/mL (≈ 5.93 µM)
  MBC90: 4 µg/mL (≈ 11.9 µM)
Mammaliicoccus sciuri [20]; Mammaliicoccus sciuri, 24 h
  MBC: 0.25 µg/mL (≈ 0.741 µM)
Mammaliicoccus sciuri [21]
  MIC50: 0.25 µg/mL (≈ 0.741 µM)
  MIC90: 4 µg/mL (≈ 11.9 µM)
Staphylococcus aureus [22]
  MIC50: 1 µg/mL (≈ 2.96 µM)
  MIC90: 2 µg/mL (≈ 5.93 µM)
Mammaliicoccus sciuri [23]
  MBC: 0.5 µg/mL (≈ 1.48 µM)
[24]
  Activity: 100%
Staphylococcus hominis [25]
  MIC50: 0.25 µg/mL (≈ 0.741 µM)
  MIC90: 2 µg/mL (≈ 5.93 µM)
Staphylococcus aureus [26]
  MBC50: 8 µg/mL (≈ 23.7 µM)
  MBC90: 32 µg/mL (≈ 94.9 µM)
Staphylococcus aureus [26]; Staphylococcus aureus, 24 h
  MBC: 2 µg/mL (≈ 5.93 µM)
[27]
  MBC50: 2 µg/mL (≈ 5.93 µM)
  MBC90: 4 µg/mL (≈ 11.9 µM)
[27]; Staphylococcus epidermidis, 24 h
  MBC: 0.25 µg/mL (≈ 0.741 µM)
Staphylococcus simulans [28]
  MIC50: 0.25 µg/mL (≈ 0.741 µM)
  MIC90: 2 µg/mL (≈ 5.93 µM)
[29]
  Activity: 96%
Staphylococcus simulans [30]
  Activity: 96%
Staphylococcus simulans [31]
  MBC: 0.5 µg/mL (≈ 1.48 µM)
Staphylococcus aureus [32]
  Activity: 96%
Mammaliicoccus sciuri [33]
  MIC50: 0.25 µg/mL (≈ 0.741 µM)
  MIC90: 2 µg/mL (≈ 5.93 µM)
Staphylococcus aureus [34]
  MIC50: 1 µg/mL (≈ 2.96 µM)
  MIC90: 4 µg/mL (≈ 11.9 µM)
